From ChEMBL document CHEMBL2440018 (J Med Chem, 2013)
Calls of active or inactive are those of the source. The calls are words filed in the database; no cut-off is given here.

How the values were obtained:
Liver [1] = test: Metabolic stability in rat liver S9 fraction assessed as formation of 4-(4-(thiiran-2-ylmethylsulfonyl)phenoxy)phenol at 50 uM after 30 mins by reversed-phase LC/MS analysis; format: ADME, subcellular; conditions: s9, 0.5 h
In short: (§1)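 50 µM compound was incubated with rat liver S9 (1.0 mg) and 0.5 mM NADPH in 50 mM potassium phosphate, pH 7.4, at 37 °C for 30 min. The reaction was stopped with one volume of acetonitrile and centrifuged. Metabolites in the supernatant were identified by reversed-phase LC/ESI-QTOF mass spectrometry.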

[2] = target: T1, Matrilysin (Homo sapiens) (UniProt P09237); test: Inhibition of human recombinant MMP-7 at 50 uM by fluorescence spectrophotometric analysis relative to control
T1 sequence (whole entry): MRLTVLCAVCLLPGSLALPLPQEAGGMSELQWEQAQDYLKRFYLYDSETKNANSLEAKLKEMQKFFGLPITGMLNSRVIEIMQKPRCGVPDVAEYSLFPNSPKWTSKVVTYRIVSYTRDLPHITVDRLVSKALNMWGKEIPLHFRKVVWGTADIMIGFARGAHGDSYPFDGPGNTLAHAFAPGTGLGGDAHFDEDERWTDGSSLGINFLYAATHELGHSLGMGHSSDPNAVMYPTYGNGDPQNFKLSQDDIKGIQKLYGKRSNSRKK

Neutrophil collagenase = Neutrophil collagenase (Homo sapiens, UniProt P22894); test: Inhibition of human recombinant MMP-8 catalytic domain using […] as substrate by fluorescence spectrophotometric analysis
Brain [3] = test: Elimination half life in C57Bl/6J mouse brain assessed as 4-(4-(thiiran-2-ylmethylsulfonyl)phenoxy)phenol at 25 mg/kg, sc; format: ADME, organism-based; design: dose 25 mg/kg, route subcutaneous; conditions: in vivo
In short: (§2)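 Mice were dosed sc once at 25 mg/kg; plasma and perfused brain (n = 3 per time point) were quantified by UPLC/ESI-MRM. AUC0-last came from the mean concentration-time curve by the trapezoidal rule, and AUC0-∞ = AUC0-last + Clast/k. α and β half-lives came from linear regression on the linear portion of the concentration-time data, with t1/2 = ln2/k.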

Brain [4] = test: AUC (0 to infinity) in C57Bl/6J mouse brain assessed as 4-(4-(thiiran-2-ylmethylsulfonyl)phenoxy)phenol at 25 mg/kg, sc; format: ADME, organism-based; design: time infinity, dose 25 mg/kg, route subcutaneous; conditions: in vivo; in short: as §2
[5] = target: MMP-2/MMP-9 (Homo sapiens) (UniProt P08253+P14780); test: Selectivity ratio of Ki for human recombinant MMP-9 catalytic domain to Ki for human recombinant MMP-2
Brain [6] = test: Metabolic stability in C57Bl/6J mouse brain assessed as formation of 4-(4-(thiiran-2-ylmethylsulfonyl)phenoxy)phenol at 25 mg/kg, sc measured at 10 to 240 mins; format: ADME, organism-based; design: dose 25 mg/kg, route subcutaneous; conditions: in vivo
In short: (§3)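 Female C57Bl/6J mice (6–8 weeks, 16–19 g) received a single 100 µL sc dose equivalent to 25 mg/kg, in 10% DMSO/25% Tween 80/65% water or 80% propylene glycol/20% DMSO. Terminal heparinised vena cava blood gave plasma, and saline-perfused whole brain was taken; n = 3 per time point. Acetonitrile extracts with internal standard were run by UPLC/ESI-MRM against matrix calibration curves, linear 0.05–5 µM.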

Homo sapiens = species on record: Homo sapiens; test: Selectivity ratio of Ki for human recombinant MMP-8 catalytic domain to Ki for human recombinant MMP-2
Brain [7] = test: Drug uptake in C57Bl/6J mouse brain assessed as 4-(4-(thiiran-2-ylmethylsulfonyl)phenoxy)phenol measured per mg of tissue at 25 mg/kg, sc measured at 20 mins by reversed phase UPLC/ESI-MRM analysis; format: ADME, organism-based; design: dose 25 mg/kg, route subcutaneous; conditions: in vivo; in short: as §3
Plasma [8] = test: Elimination half life in C57Bl/6J mouse plasma assessed as 4-(4-(thiiran-2-ylmethylsulfonyl)phenoxy)phenol at 25 mg/kg, sc; format: ADME, organism-based; design: dose 25 mg/kg, route subcutaneous; conditions: in vivo; in short: as §2
Brain [9] = test: Drug uptake in C57Bl/6J mouse brain assessed as 4-(4-(thiiran-2-ylmethylsulfonyl)phenoxy)phenol measured per mg of tissue at 25 mg/kg, sc measured at 4 hrs by reversed phase UPLC/ESI-MRM analysis; format: ADME, organism-based; design: dose 25 mg/kg, route subcutaneous; conditions: in vivo; in short: as §3
[10] = target: Matrix metalloproteinase-9 (Homo sapiens, UniProt P14780); test: Inhibition of human recombinant MMP-9 catalytic domain using MOCAcPLGLA2pr(Dnp)AR-NH2 as substrate by fluorescence spectrophotometric analysis
Plasma [11] = test: Primary phase half life in C57Bl/6J mouse plasma assessed as 4-(4-(thiiran-2-ylmethylsulfonyl)phenoxy)phenol at 25 mg/kg, sc; format: ADME, organism-based; design: dose 25 mg/kg, route subcutaneous; conditions: in vivo; in short: as §2
Liver [12] = test: Metabolic stability in rat liver S9 fraction assessed as formation of 4-(4-(ethylcarbamoyloxy)phenoxy)benzenesulfinic acid at 50 uM after 30 mins by reversed-phase LC/MS analysis; format: ADME, subcellular; conditions: s9, 0.5 h; in short: as §1
Plasma [13] = test: Plasma concentration in C57Bl/6J mouse assessed as 4-(4-(thiiran-2-ylmethylsulfonyl)phenoxy)phenol at 25 mg/kg, sc measured at 4 hrs by reversed phase UPLC/ESI-MRM analysis; format: ADME, organism-based; design: dose 25 mg/kg, route subcutaneous; conditions: in vivo; in short: as §3
Plasma [14] = test: AUC (0 to last) in C57Bl/6J mouse plasma assessed as 4-(4-(thiiran-2-ylmethylsulfonyl)phenoxy)phenol at 25 mg/kg, sc; format: ADME, organism-based; design: time 0 - last, dose 25 mg/kg, route subcutaneous; conditions: in vivo; in short: as §2
[15] = Ratio of AUC in brain to plasma in C57Bl/6J mouse assessed as 4-(4-(thiiran-2-ylmethylsulfonyl)phenoxy)phenol at 25 mg/kg, sc; format: ADME, organism-based; design: dose 25 mg/kg, route subcutaneous
[16] = target: Stromelysin-1 (Homo sapiens) (UniProt P08254); test: Inhibition of human recombinant MMP-3 catalytic domain at 50 uM by fluorescence spectrophotometric analysis relative to control
[17] = target: T2, Interstitial collagenase (Homo sapiens) (UniProt P03956); test: Inhibition of human recombinant MMP-1 catalytic domain at 50 uM by fluorescence spectrophotometric analysis relative to control
T2 sequence (whole entry): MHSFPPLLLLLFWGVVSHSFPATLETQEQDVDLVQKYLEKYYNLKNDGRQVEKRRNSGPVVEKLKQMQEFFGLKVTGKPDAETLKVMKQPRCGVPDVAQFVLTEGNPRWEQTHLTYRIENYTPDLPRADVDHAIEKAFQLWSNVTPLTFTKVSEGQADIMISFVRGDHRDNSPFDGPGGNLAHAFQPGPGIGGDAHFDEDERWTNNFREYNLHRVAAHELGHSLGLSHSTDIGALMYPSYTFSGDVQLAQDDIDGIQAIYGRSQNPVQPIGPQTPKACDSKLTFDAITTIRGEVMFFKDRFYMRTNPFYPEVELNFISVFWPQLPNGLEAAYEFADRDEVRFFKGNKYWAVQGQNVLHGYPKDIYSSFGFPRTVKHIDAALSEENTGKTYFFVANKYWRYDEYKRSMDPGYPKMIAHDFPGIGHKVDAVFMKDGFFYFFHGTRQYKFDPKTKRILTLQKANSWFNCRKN

[18] = target: MMP-2/MMP-14 (Homo sapiens) (UniProt P50281+P08253); test: Selectivity ratio of Ki for human recombinant MMP-14 catalytic domain to Ki for human recombinant MMP-2
Plasma [19] = test: Metabolic stability in C57Bl/6J mouse plasma assessed as formation of 4-(4-(thiiran-2-ylmethylsulfonyl)phenoxy)phenol at 25 mg/kg, sc measured at 10 to 240 mins; format: ADME, organism-based; design: dose 25 mg/kg, route subcutaneous; conditions: in vivo; in short: as §3
[20] = target: 72 kDa type IV collagenase (Homo sapiens, UniProt P08253); test: Inhibition of human recombinant MMP-2 using MOCAcPLGLA2pr(Dnp)AR-NH2 as substrate by fluorescence spectrophotometric analysis
Brain [21] = test: AUC (0 to last) in C57Bl/6J mouse brain assessed as 4-(4-(thiiran-2-ylmethylsulfonyl)phenoxy)phenol at 25 mg/kg, sc; format: ADME, organism-based; design: dose 25 mg/kg, route subcutaneous; conditions: in vivo; in short: as §2
Plasma [22] = test: Plasma concentration in C57Bl/6J mouse assessed as 4-(4-(thiiran-2-ylmethylsulfonyl)phenoxy)phenol at 25 mg/kg, sc measured at 10 mins by reversed phase UPLC/ESI-MRM analysis; format: ADME, organism-based; design: dose 25 mg/kg, route subcutaneous; conditions: in vivo; in short: as §3
Plasma [23] = test: AUC (0 to infinity) in C57Bl/6J mouse plasma assessed as 4-(4-(thiiran-2-ylmethylsulfonyl)phenoxy)phenol at 25 mg/kg, sc; format: ADME, organism-based; design: time infinity, dose 25 mg/kg, route subcutaneous; conditions: in vivo; in short: as §2
Liver [24] = test: Half life in rat liver S9 fraction at 10 uM by reversed-phase UPLC/ESI-MRM analysis; format: ADME, subcellular; conditions: s9, 10 µM
In short: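 Male rat liver S9 (1.0 mg) with 0.5 mM NADPH and 10 µM compound (both final) in 50 mM potassium phosphate, pH 7.4, at 37 °C, sampled over time. Aliquots were stopped with acetonitrile containing internal standard, and the supernatant was run by UPLC/ESI-MRM. Half-lives used first-order kinetics on peak-area ratios to internal standard.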

[25] = target: Matrix metalloproteinase-14 (Homo sapiens, UniProt P50281); test: Inhibition of human recombinant MMP-14 catalytic domain using MOCAcPLGLA2pr(Dnp)AR-NH2 as substrate by fluorescence spectrophotometric analysis
Liver [26] = test: Metabolic stability in rat liver S9 fraction assessed as formation of Ethyl-carbamic acid 4-[4-(1-oxo-1lambda4-thiiran-2-ylmethanesulfonyl)-phenoxy]-phenyl ester at 50 uM after 30 mins by reversed-phase LC/MS analysis; format: ADME, subcellular; conditions: s9, 0.5 h; in short: as §1

Matrix metalloproteinase-9, sequence (P14780 whole entry, the tested form may be a part): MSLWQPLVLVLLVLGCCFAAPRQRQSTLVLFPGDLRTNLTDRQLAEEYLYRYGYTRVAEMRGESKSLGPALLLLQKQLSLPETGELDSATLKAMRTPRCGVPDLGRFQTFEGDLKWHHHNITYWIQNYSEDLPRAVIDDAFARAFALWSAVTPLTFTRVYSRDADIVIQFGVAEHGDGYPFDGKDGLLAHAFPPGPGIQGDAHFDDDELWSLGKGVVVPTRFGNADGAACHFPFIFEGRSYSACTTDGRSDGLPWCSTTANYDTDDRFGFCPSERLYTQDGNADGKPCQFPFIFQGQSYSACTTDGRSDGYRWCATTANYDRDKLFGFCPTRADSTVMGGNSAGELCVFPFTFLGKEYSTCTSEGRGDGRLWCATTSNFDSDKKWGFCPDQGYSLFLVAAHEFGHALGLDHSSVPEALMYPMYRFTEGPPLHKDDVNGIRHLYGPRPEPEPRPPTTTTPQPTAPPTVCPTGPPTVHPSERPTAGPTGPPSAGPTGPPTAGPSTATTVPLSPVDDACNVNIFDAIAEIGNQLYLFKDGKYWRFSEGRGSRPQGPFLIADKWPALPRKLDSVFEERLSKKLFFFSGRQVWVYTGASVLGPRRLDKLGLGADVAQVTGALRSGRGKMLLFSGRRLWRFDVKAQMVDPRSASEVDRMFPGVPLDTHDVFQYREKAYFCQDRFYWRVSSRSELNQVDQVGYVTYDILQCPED
Neutrophil collagenase, sequence (P22894 whole entry, the tested form may be a part): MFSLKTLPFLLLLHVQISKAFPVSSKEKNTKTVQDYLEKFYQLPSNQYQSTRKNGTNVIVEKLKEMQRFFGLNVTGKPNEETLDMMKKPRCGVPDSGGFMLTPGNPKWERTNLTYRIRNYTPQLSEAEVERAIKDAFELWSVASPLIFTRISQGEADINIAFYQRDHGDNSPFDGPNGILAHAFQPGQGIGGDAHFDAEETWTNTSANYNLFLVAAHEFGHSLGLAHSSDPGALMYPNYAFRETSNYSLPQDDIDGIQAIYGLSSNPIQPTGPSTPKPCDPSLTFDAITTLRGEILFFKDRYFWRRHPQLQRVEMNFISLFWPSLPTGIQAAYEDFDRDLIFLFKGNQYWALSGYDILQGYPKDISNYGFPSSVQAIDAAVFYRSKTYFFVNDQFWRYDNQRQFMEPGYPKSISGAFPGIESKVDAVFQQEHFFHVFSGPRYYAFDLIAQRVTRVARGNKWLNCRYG
72 kDa type IV collagenase, sequence (P08253 whole entry): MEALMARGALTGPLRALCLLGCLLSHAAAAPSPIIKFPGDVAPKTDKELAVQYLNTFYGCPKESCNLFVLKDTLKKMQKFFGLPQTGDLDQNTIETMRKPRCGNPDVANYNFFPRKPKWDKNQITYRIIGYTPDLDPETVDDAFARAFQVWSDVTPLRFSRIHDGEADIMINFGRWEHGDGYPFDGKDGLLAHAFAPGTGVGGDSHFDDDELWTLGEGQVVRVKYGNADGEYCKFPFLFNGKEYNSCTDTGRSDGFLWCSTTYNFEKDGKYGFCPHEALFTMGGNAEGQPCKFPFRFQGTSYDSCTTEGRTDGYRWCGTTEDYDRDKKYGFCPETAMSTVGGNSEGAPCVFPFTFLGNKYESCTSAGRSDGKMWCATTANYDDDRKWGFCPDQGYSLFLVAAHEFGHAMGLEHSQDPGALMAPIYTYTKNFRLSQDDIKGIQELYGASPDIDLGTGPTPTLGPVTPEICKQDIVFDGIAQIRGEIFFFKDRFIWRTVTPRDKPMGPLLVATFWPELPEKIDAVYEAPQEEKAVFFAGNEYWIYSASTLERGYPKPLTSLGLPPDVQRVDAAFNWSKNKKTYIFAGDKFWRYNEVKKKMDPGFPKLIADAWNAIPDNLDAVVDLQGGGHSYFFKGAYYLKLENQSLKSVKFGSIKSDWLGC

## CCNC(=O)Oc1ccc(Oc2ccc(S(=O)(=O)CC3CS3)cc2)cc1 (stereo not drawn)
Liver [1]
  Stability: Unstable
[2]
  inhibition: inactive
Neutrophil collagenase
  Ki: 15 µM
Brain [3]
  beta t1/2: 8.88 h
Brain [4]
  AUC: 129 pmol·min/mg
[5]
  Ratio Ki: 20
Brain [6]
  Stability: Unstable
Homo sapiens
  Ratio Ki: 20
Brain [7]
  Drug uptake: 1.35 pmol
Plasma [8]
  beta t1/2: 7.7 h
Brain [9]
  Drug uptake: 0.255 pmol
[10]
  Ki: 12 µM
Plasma [11]
  alphat1/2: 41.3 min
Liver [12]
  Stability: Unstable
Plasma [13]
  concentration: 114 nM
Plasma [14]
  AUClast: 54 µM·min
[15]
  Ratio AUC: 1.64
[16]
  inhibition: 37%
[17]
  inhibition: inactive
[18]
  Ratio Ki: 20
Plasma [19]
  Stability: Unstable
[20]
  Ki: 0.55 µM
Brain [21]
  AUClast: 88.8 pmol·min/mg
Plasma [22]
  concentration: 1240 nM
Plasma [23]
  AUC: 69.9 µM·min
Liver [24]
  t1/2: 0.38 h
[25]
  Ki: 17 µM
Liver [26]
  Stability: Unstable
